These results are taken from ChEMBL document CHEMBL1129498, “Azole endothelin antagonists. 2. Structure-activity studies” (J Med Chem, 1996).

In one assay the target is T1, Endothelin-1 receptor (Rattus norvegicus, UniProt P26684).
T1 sequence (P26684 whole entry): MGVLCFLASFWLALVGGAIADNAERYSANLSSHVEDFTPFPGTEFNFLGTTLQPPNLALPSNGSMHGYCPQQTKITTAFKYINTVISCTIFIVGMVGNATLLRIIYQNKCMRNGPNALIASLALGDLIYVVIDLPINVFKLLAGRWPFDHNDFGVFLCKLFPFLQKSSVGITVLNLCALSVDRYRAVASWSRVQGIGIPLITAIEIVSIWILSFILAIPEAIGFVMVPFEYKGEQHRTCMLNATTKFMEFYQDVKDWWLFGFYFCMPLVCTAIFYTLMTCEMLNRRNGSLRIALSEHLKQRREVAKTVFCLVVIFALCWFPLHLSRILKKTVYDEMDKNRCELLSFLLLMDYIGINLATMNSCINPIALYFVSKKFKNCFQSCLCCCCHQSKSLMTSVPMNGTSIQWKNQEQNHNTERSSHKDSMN
The assay is described as follows: Inhibitory activity was evaluated against ET- A Binding to Endothelin A receptor in MMQ cell homogenates. The class given is cell-free.

Assay [1] deals with T2, Endothelin receptor type B (Sus scrofa, UniProt P35463).
T2 sequence (P35463 whole entry): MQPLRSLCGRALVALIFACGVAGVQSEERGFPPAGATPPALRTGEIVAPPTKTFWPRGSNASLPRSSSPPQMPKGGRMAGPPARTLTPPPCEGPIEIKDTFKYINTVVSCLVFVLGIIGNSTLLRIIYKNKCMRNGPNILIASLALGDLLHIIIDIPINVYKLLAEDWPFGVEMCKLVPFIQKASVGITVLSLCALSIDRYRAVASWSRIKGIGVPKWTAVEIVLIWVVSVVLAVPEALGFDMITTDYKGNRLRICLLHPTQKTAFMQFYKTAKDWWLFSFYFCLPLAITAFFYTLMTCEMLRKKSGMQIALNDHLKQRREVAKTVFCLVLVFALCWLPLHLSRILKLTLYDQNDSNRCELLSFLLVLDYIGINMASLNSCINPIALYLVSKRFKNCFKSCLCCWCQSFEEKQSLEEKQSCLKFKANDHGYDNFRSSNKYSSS
The assay is described as follows: Inhibitory activity was evaluated against ET- B Binding to Endothelin B receptor from porcine cerebellar membranes.

The test system of another assay is MMQ. The assay is described as follows: Inhibitory activity was evaluated by measuring the PI hydrolysis in MMQ cell line. Particulars: Rattus norvegicus, MMQ. Format: functional, cell-based, Rattus norvegicus. The essentials:
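MMQ cells (0.4 × 10⁶ cells/mL) labeled 16 h with 10 µCi/mL [³H]myoinositol in RPMI, PBS-washed, then held 60 min in buffer A with protease inhibitors and 10 mM LiCl. Compound pre-incubated 5 min, then 1 nM ET-1 challenge for 30 min at 37 °C, stopped with chloroform-methanol. Total inositol phosphates extracted and taken from the aqueous phase by AG1-X8 anion-exchange batch chromatography.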

For orientation: IC50 means the concentration at which inhibition is half-maximal. A high value points to weaker potency. On to `Cc1oc([C@@H](Cc2cn(C)c3ccccc23)NC(=O)[C@H](CC(C)C)NC(=O)NC2CC3CCC2C3)nc1C(=O)O` (stereo in doubt; 15p), for which the values for the IC50 (on Endothelin-1 receptor; in assay [1]) were 0.45 µM and 26 µM, respectively.
In the same order, the values of `Cc1[nH]c([C@@H](Cc2c[nH]c3ccccc23)NC(=O)[C@H](CC(C)C)NC(=O)NC2CCCCC2)nc1C(=O)O` are 0.075 µM and more than 100 µM.
As to `Cc1[nH]c([C@@H](Cc2cn(C)c3ccccc23)NC(=O)[C@H](CC(C)C)NC(=O)NC2CCCCC2C)nc1C(=O)O` (some centres not stated), the IC50 on Endothelin-1 receptor is 0.018 µM; in assay [1], 13 µM.
Take `CCn1cc(C[C@@H](NC(=O)[C@H](CC(C)C)NC(=O)NC2CCCCC2)c2nc(C(=O)O)c(C)o2)c2ccccc21`: in assay [1], the IC50 is more than 100 µM.
For the compound `Cc1[nH]c([C@@H](Cc2cn(C)c3ccccc23)NC(=O)[C@H](CC(C)C)NC(=O)NC2CCCC(C)C2)nc1C(=O)O` (some centres not stated), the IC50 with MMQ was 0.0086 µM; on Endothelin-1 receptor, 0.026 µM; in assay [1] it was 22 µM.
On to `Cc1oc([C@@H](Cc2cn(C)c3ccccc23)NC(=O)[C@H](CC(C)C)NC(=O)NC2CCCCC2C)nc1C(=O)O` (some centres not stated), for which the IC50 on Endothelin-1 receptor was 0.65 µM; in assay [1], more than 100 µM.
In the same order, the values of `Cc1oc([C@@H](Cc2c[nH]c3ccccc23)NC(=O)[C@H](CC(C)C)NC(=O)NCc2ccccc2)nc1C(=O)O` are 8.7 µM and 96 µM.
For `Cc1oc([C@@H](Cc2cn(C)c3ccccc23)NC(=O)[C@H](CC(C)C)NC(=O)NC2CCC(C)CC2)nc1C(=O)O` (some centres not stated), the IC50 in assay [1] is more than 100 µM.
In the case of `Cc1[nH]c([C@@H](Cc2cn(C)c3ccccc23)NC(=O)[C@H](CC(C)C)NC(=O)NC2CCC(O)CC2)nc1C(=O)O` (some centres not stated), the IC50 was 0.11 µM on Endothelin-1 receptor and more than 100 µM in assay [1].
On to `Cc1oc([C@@H](Cc2c[nH]c3ccccc23)NC(=O)[C@H](CC(C)C)NS(=O)(=O)N2CCCCCC2)nc1C(=O)O`, for which the IC50 (on Endothelin-1 receptor; in assay [1]) was more than 100 µM in each case.
As for `Cc1[nH]c([C@@H](Cc2c[nH]c3ccccc23)NC(=O)[C@H](CC(C)C)NS(=O)(=O)N2CCCCCC2)nc1C(=O)O`, the IC50 (on Endothelin-1 receptor; in assay [1]) was more than 100 µM throughout.
`Cc1oc([C@@H](Cc2cn(C)c3ccccc23)NC(=O)[C@H](CC(C)C)NC(=O)N2CCCCCC2)nc1C(=O)O`: the values for the IC50 (at Endothelin-1 receptor; in assay [1]) were 0.62 µM and more than 100 µM, respectively.
In the same order, the values of `CCn1cc(C[C@@H](NC(=O)[C@H](CC(C)C)NC(=O)NC2CCCCC2)c2nc(C(=O)O)c(C)[nH]2)c2ccccc21` are 0.73 µM and 55 µM.
In the same order, the values of `Cc1oc([C@@H](Cc2cn(C)c3ccccc23)NC(=O)[C@H](CC(C)C)NC(=O)NC2CCCCC2)nc1C(=O)O` are 0.22 µM and more than 100 µM.
In the same order, the values of `Cc1oc([C@@H](Cc2cn(C)c3ccccc23)NC(=O)[C@H](CC(C)C)NC(=O)NC2CCCC2)nc1C(=O)O` are 0.3 µM and 99 µM.
`Cc1oc([C@@H](Cc2cn(C)c3ccccc23)NC(=O)[C@H](CC(C)C)NC(=O)NC23CC4CC(CC(C4)C2)C3)nc1C(=O)O`: the IC50 at Endothelin-1 receptor was determined as 0.9 µM; in assay [1] it was 19 µM.
In the same order, the values of `Cc1oc([C@@H](Cc2cn(C)c3ccccc23)NC(=O)[C@H](CC(C)C)NC(=O)NC2C3CC4CC(C3)CC2C4)nc1C(=O)O` (some centres not stated) are 0.44 µM and 26 µM.
`Cc1[nH]c([C@@H](Cc2cn(C)c3ccccc23)NC(=O)[C@H](CC(C)C)NC(=O)N2CCCCCC2)nc1C(=O)O` registered an IC50 in assay [1] of more than 100 µM.
In the case of `COC(=O)C1(NC(=O)N[C@@H](CC(C)C)C(=O)N[C@H](Cc2cn(C)c3ccccc23)c2nc(C(=O)O)c(C)o2)CCCCC1`, the IC50 at Endothelin-1 receptor was 0.12 µM; in assay [1] it was more than 90 µM.
With `Cc1oc([C@@H](Cc2cn(C)c3ccccc23)NC(=O)[C@H](CC(C)C)NC(=O)Nc2cccc(F)c2)nc1C(=O)O`, the IC50 on Endothelin-1 receptor came to 0.066 µM; in assay [1] it was 55 µM.
In the same order, the values of `Cc1oc([C@@H](Cc2cn(C)c3ccccc23)NC(=O)[C@H](CC(C)C)NC(=O)NC2CC3CCC2C3)nc1C(=O)O` (stereo in doubt; 15o) are 0.8 µM and 67 µM.
In the same order, the values of `Cc1oc([C@@H](Cc2cn(C)c3ccccc23)NC(=O)[C@H](CC(C)C)NC(=O)NC2CCCc3ccccc32)nc1C(=O)O` (some centres not stated) are 0.23 µM and 48 µM.
Regarding `Cc1[nH]c([C@@H](Cc2c[nH]c3ccccc23)NC(=O)[C@H](CC(C)C)NC(=O)NCc2ccccc2)nc1C(=O)O`, the IC50 on Endothelin-1 receptor was 2.1 µM; in assay [1], more than 100 µM.
In the same order, the values of `CCN(CC)C(=O)N[C@@H](CC(C)C)C(=O)N[C@H](Cc1c[nH]c2ccccc12)c1nc(C(=O)O)c(C)[nH]1` are 1 µM and more than 100 µM.
On to `Cc1oc([C@@H](Cc2cn(C)c3ccccc23)NC(=O)[C@H](CC(C)C)NC(=O)Nc2ccc(F)cc2)nc1C(=O)O`, for which the IC50 on Endothelin-1 receptor was 1.9 µM; in assay [1] it was more than 100 µM.
In the same order, the values of `Cc1oc([C@@H](Cc2cn(C)c3ccccc23)NC(=O)[C@H](CC(C)C)NC(=O)NC2(C)CCCCC2)nc1C(=O)O` are 0.2 µM and 56 µM.
As for `Cc1oc([C@@H](Cc2cn(C)c3ccccc23)NC(=O)[C@H](CC(C)C)NC(=O)Nc2ccccn2)nc1C(=O)O`, the IC50 at Endothelin-1 receptor came to 0.074 µM; in assay [1] it was 66 µM.
Take `Cc1oc([C@@H](Cc2c[nH]c3ccccc23)NC(=O)[C@H](CC(C)C)NC(=O)N2CCCCCC2)nc1C(=O)O`: the values for the IC50 (in the assay on MMQ; in assay [1]) were 4.5 µM and more than 100 µM, respectively.
In the same order, the values of `Cc1[nH]c([C@@H](Cc2c[nH]c3ccccc23)NC(=O)[C@H](CC(C)C)NC(=O)N2CCCCCC2)nc1C(=O)O` are 0.78 µM and more than 100 µM.
On to `Cc1[nH]c([C@@H](Cc2cn(C)c3ccccc23)NC(=O)[C@H](CC(C)C)NC(=O)NC2CCC(C)CC2)nc1C(=O)O` (some centres not stated), for which the IC50 turned out to be 0.141 µM at Endothelin-1 receptor and 80 µM in assay [1].
For the compound `Cc1c(C(=O)O)nc([C@@H](Cc2c[nH]c3ccccc23)NC(=O)[C@H](CC(C)C)NC(=O)N2CCCCCC2)n1Cc1ccccc1`, the IC50 in assay [1] is more than 100 µM.
Regarding `Cc1oc([C@@H](Cc2c[nH]c3ccccc23)NC(=O)[C@H](CC(C)C)NC(=O)N2CCCCCC2)nc1C(=O)NO`, the IC50 on Endothelin-1 receptor was 2.9 µM; in assay [1], more than 100 µM.
In the same order, the values of `CNC(=O)c1nc([C@@H](Cc2c[nH]c3ccccc23)NC(=O)[C@H](CC(C)C)NC(=O)N2CCCCCC2)oc1C` are 3 µM and 65 µM.
In the same order, the values of `Cc1oc([C@@H](Cc2cn(C)c3ccccc23)NC(=O)[C@H](CC(C)C)NC(=O)n2ccc3ccccc32)nc1C(=O)O` are 0.058 µM and 12 µM.
As for `Cc1oc([C@@H](Cc2cn(C)c3ccccc23)NC(=O)[C@H](CC(C)C)NC(=O)Nc2c(F)c(F)c(F)c(F)c2F)nc1C(=O)O`, the IC50 on Endothelin-1 receptor is 3.55 µM; in assay [1], more than 100 µM.
In the same order, the values of `Cc1oc([C@@H](Cc2cn(C)c3ccccc23)NC(=O)[C@H](CC(C)C)NC(=O)NC2CCCCCC2)nc1C(=O)O` are 0.4 µM and 75 µM.
`Cc1oc([C@@H](Cc2c[nH]c3ccccc23)NC(=O)[C@H](CC(C)C)NC(=O)NC2CCCCC2)nc1C(=O)O` registered an IC50 in assay [1] of more than 100 µM.
On the same count and under the same terms, then `CCOC(=O)c1nc([C@@H](Cc2c[nH]c3ccccc23)NC(=O)[C@H](CC(C)C)NC(=O)N2CCCCCC2)oc1C`, with 43 µM.
As for `Cc1oc([C@@H](Cc2cn(C)c3ccccc23)NC(=O)[C@H](CC(C)C)NC(=O)NC2CCC(O)CC2)nc1C(=O)O` (some centres not stated), the IC50 on Endothelin-1 receptor is 2.52 µM; in assay [1] it was more than 100 µM.
`Cc1oc([C@@H](Cc2c[nH]c3ccccc23)NC(=O)[C@H](CC(C)C)NC(=O)N2CCCCCC2)nc1C(=O)NCC(=O)O`: the IC50 on Endothelin-1 receptor is 1.9 µM; in assay [1], more than 100 µM.
In the same order, the values of `Cc1oc([C@@H](Cc2cn(C)c3ccccc23)NC(=O)[C@H](CC(C)C)NC(=O)NC2CCCC(C)C2)nc1C(=O)O` (some centres not stated) are 0.96 µM and more than 100 µM.
Compound `Cc1c(C(=O)O)nc([C@@H](Cc2c[nH]c3ccccc23)NC(=O)[C@H](CC(C)C)NC(=O)N2CCCCCC2)n1C` registered an IC50 in assay [1] of more than 100 µM.
Consider `CCN(CC)C(=O)N[C@@H](CC(C)C)C(=O)N[C@H](Cc1c[nH]c2ccccc12)c1nc(C(=O)O)c(C)o1`, for which the IC50 at Endothelin-1 receptor is 3 µM; in assay [1] it was more than 100 µM.
In the same order, the values of `Cc1oc([C@@H](Cc2c[nH]c3ccccc23)NC(=O)[C@H](CC(C)C)NC(=O)N2CCCCCC2)nc1CC(=O)O` are 9.6 µM and more than 100 µM.
